For 18 compounds, Activity results are on record in ChEMBL document CHEMBL1128487, “Reduced-size antagonists of luteinizing hormone-releasing hormone active in vitro” (1995).

The species entered for one experiment is Rattus norvegicus. Description: In vitro inhibition of LH release in rat pituitary cells at a dose of 1 ng LHRH in absence of the compound. Format: functional, Pituitary gland cell. On the set-up: unit: ng/mL. In a few lines: (§1)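 Anterior pituitaries from female Sprague-Dawley rats (240-260 g, 18 rats) were minced and dispersed in Gey's solution with trypsin, DNase I and LBBI. Cells were plated in DMEM with 0.45% glucose, 25 mM HEPES, serum, T and 100 nM dexamethasone at about 3.0 × 10^5 cells/mL and cultured 4 days at 37 °C in 8% CO2. Cells were then exposed to antagonist plus 1 ng LHRH in Gey's solution with 0.3% glucose for 2 h. LH in the medium was measured by RIA as ng/mL of RP-3.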

For experiment [1], the target named is T1, Gonadotropin-releasing hormone receptor (Rattus norvegicus) (UniProt P30969).
T1 sequence (whole entry): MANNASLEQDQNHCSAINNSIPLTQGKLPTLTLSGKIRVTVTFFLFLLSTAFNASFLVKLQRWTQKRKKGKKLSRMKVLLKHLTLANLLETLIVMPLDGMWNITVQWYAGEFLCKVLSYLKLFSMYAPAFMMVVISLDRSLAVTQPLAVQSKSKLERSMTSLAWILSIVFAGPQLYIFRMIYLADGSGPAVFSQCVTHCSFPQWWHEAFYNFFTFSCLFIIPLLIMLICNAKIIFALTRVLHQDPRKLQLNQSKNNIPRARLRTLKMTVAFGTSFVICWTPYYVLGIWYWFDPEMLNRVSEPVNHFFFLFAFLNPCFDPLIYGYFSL
Kind of experiment: In vitro antagonistic activity against LH release in rat pituitary cells for control. The conditions noted are these: Pituitary gland cell. The class given is functional, cell-based. The method in brief:
as §1

Experiment [2] addresses T1, Gonadotropin-releasing hormone receptor (Rattus norvegicus). Description: In vitro inhibition of LH release in rat pituitary cells at a dose of 1 ug of analogue and 1 ng of LHRH. The class given is functional, cell-based. The conditions noted are these: Pituitary gland cell. The method in brief:
as §1

Experiment [3] shares this target. Kind of experiment: In vitro inhibition of LH release determined in rat pituitary cells at a dose of 3 ug of analogue and 1 ng of LHRH. The class given is functional, cell-based. The settings on record: Pituitary gland cell. The method in brief:
as §1

For experiment [4] the target is unchanged. Kind of experiment: In vitro inhibition of LH release was determined in rat pituitary cells at a dose of 0.1 ug of analogue and 1 ng of LHRH. The class given is functional, cell-based. The settings on record: Pituitary gland cell. The method in brief: as §1
The target is the same in experiment [5]. Description: In vitro inhibition of LH release was determined in rat pituitary cells at a dose of 0.3 ug of analogue and 1 ng of LHRH. Format: functional, cell-based. The conditions noted are these: Pituitary gland cell. In a few lines: as §1
Experiment [6] shares this target. Kind of experiment: In vitro inhibition of LH release was determined in rat pituitary cells at a dose of 0.03 ug of analogue and 1 ng of LHRH. Format: functional, cell-based. The settings on record: Pituitary gland cell. The method in brief:
as §1

Experiment [7] shares this target. Description: In vitro inhibition of LH release was determined in rat pituitary cells at a dose of 10 ug of analogue and 1 ng of LHRH. The settings on record: Pituitary gland cell. Format: functional, cell-based. In a few lines:
as §1

Experiment [8] shares this target. Description: In vitro inhibition of LH release was determined in rat pituitary cells at a dose of 30 ug of analogue and 1 ng of LHRH. Format: functional, cell-based. The settings on record: Pituitary gland cell. In a few lines:
as §1

The structures appear in SMILES notation. Square brackets hold non-standard residues; d marks the D form. Peptide text beside a SMILES is read from it. 2Nal = N[C@@H](Cc1ccc2ccccc2c1)C(=O)O

With `CCNC(=O)[C@@H]1CCCN1C(=O)[C@H](CCCCNC(C)C)NC(=O)[C@H](CC(C)C)NC(=O)[C@@H](CCCCNC(=O)c1ccccn1)NC(=O)[C@H](Cc1ccc(O)cc1)NC(=O)[C@H](CO)NC(=O)[C@@H](Cc1ccc2ccccc2c1)NC(C)=O`, the Activity in the experiment filed under Rattus norvegicus is 151.

Take `CC(=O)N[C@H](Cc1ccc2ccccc2c1)C(=O)N[C@@H](CO)C(=O)N[C@@H](Cc1ccc(O)cc1)C(=O)N[C@H](Cc1ccc2ccccc2c1)C(=O)N[C@@H](CC(C)C)C(=O)N[C@@H](CCCN=C(N)N)C(=O)N1CCC[C@H]1C(=O)NCC(N)=O`: the Activity in experiment [1] was determined as 3.8; in experiment [2], 50; in [3] it was 45; in experiment [4], 157; in the experiment listed under Rattus norvegicus it was 132; in [5], 112.

Take `CCNC(=O)[C@@H]1CCCN1C(=O)[C@H](CCCN=C(N)N)NC(=O)[C@H](CC(C)C)NC(=O)[C@@H](CCCCNC(=O)c1ccccn1)NC(=O)[C@H](CCCCNC(=O)c1ccccn1)NC(=O)[C@H](CO)NC(=O)[C@@H](Cc1ccc2ccccc2c1)NC(C)=O`: the Activity in the experiment listed under Rattus norvegicus was found to be 149.

`CCNC(=O)[C@@H]1CCCN1C(=O)C(CCCN=C(N)N)NC(=O)[C@H](CC(C)C)NC(=O)[C@H](CCCCNC(=O)c1ccccn1)NC(=O)C(CCCCNC(=O)c1ccccn1)NC(=O)[C@H](CO)NC(=O)[C@H](Cc1ccc2ccccc2c1)NC(C)=O` (stereo not given in full): the Activity came out at 2.1 in [1]; 8 in experiment [2]; 72 in experiment [4]; 108 in [6]; 27 in [5].

`CC(=O)N[C@@H](Cc1ccc2ccccc2c1)C(=O)N[C@@H](CO)C(=O)N[C@@H](Cc1ccc(O)cc1)C(=O)N[C@@H](Cc1cccnc1)C(=O)N[C@@H](CC(C)C)C(=O)N[C@@H](CCCN=C(N)N)C(=O)N1CCC[C@H]1C(=O)N[C@H](C)C(N)=O`: the Activity in experiment [1] is 4.8; in experiment [2], 33; in experiment [3], 11; in experiment [4] it was 112; in experiment [5], 72.

`CCNC(=O)[C@@H]1CCCN1C(=O)[C@H](CCCCNC(C)C)NC(=O)[C@H](CC(C)C)NC(=O)[C@H](CCCCNC(=O)c1ccccn1)NC(=O)[C@H](Cc1ccc(O)cc1)NC(=O)[C@H](CO)NC(=O)[C@H](Cc1ccc2ccccc2c1)NC(C)=O`: the Activity is 3.5 in [1]; 118 in [2]; 200 in experiment [4]; 194 in experiment [6]; 157 in [5].

Turning to `CC(=O)N[C@H](Cc1ccc2ccccc2c1)C(=O)N[C@@H](CO)C(=O)N[C@@H](Cc1ccc(O)cc1)C(=O)N[C@H](CCCCNC(=O)c1ccccn1)C(=O)N[C@@H](CC(C)C)C(=O)N[C@@H](CCCN=C(N)N)C(=O)N1CCC[C@H]1C(=O)N[C@H](C)C(N)=O`, the Activity came out at 6.3 in experiment [1]; 67 in [2]; 29 in experiment [3]; 201 in experiment [4]; 241 in the experiment listed under Rattus norvegicus; 154 in experiment [5].

Consider `CC(=O)NC(Cc1ccc2ccccc2c1)C(=O)N[C@@H](CO)C(=O)N[C@@H](Cc1ccc(O)cc1)C(=O)NC(Cc1ccc2ccccc2c1)C(=O)N[C@@H](CC(C)C)C(=O)N[C@@H](CCCCNC(C)C)C(=O)N1CCC[C@H]1C(=O)N[C@H](C)C(N)=O` (stereo in doubt), for which the Activity in experiment [1] was 2.1; in experiment [2], 55; in experiment [3], 23; in experiment [4], 135; in [6], 127; in the experiment filed under Rattus norvegicus, 149. In [5], this compound had an Activity of 104.

Take `CC(=O)N[C@H](Cc1ccc2ccccc2c1)C(=O)N[C@@H](CO)C(=O)N[C@@H](Cc1ccc(O)cc1)C(=O)N[C@H](Cc1ccc2ccccc2c1)C(=O)N[C@@H](CC(C)C)C(=O)N[C@@H](CCCN=C(N)N)C(=O)N1CCC[C@H]1C(N)=O`: the Activity turned out to be 4.1 in experiment [1]; 4 in experiment [2]; 3 in experiment [3]; 74 in experiment [4]; 154 in experiment [6]; 167 in the experiment listed under Rattus norvegicus. The compound further registered an Activity in experiment [5] of 13.

With `CCNC(=O)[C@@H]1CCCN1C(=O)[C@H](CC(C)C)NC(=O)[C@H](Cc1ccc2ccccc2c1)NC(=O)[C@H](Cc1ccc(O)cc1)NC(=O)[C@H](CO)NC(=O)[C@H](Cc1ccc2ccccc2c1)NC(C)=O` (Ac-[2Nal]SY[2Nal]LP-NHEt), the Activity stood at 3.1 in experiment [1]; 155 in experiment [2]; 151 in experiment [3]; 55 in [7]; 11 in experiment [8]; 145 in the experiment filed under Rattus norvegicus. The compound also displayed an Activity in experiment [5] of 148.

For `CCNC(=O)[C@@H]1CCCN1C(=O)[C@H](CCCN=C(N)N)NC(=O)[C@H](CC(C)C)NC(=O)[C@@H](Cc1cccnc1)NC(=O)[C@H](Cc1ccc(O)cc1)NC(=O)[C@H](CO)NC(=O)[C@@H](Cc1ccc2ccccc2c1)NC(C)=O`, the Activity in experiment [1] was determined as 9; in [2], 34; in [3], 14; in experiment [4] it was 134; in the experiment filed under Rattus norvegicus it was 279; in [5], 69.

As to `CCNC(=O)[C@@H]1CCCN1C(=O)[C@H](CCCCNC(C)C)NC(=O)[C@H](CC(C)C)NC(=O)C(Cc1ccc2ccccc2c1)NC(=O)[C@H](Cc1ccc(O)cc1)NC(=O)[C@H](CO)NC(=O)C(Cc1ccc2ccccc2c1)NC(C)=O` (stereo in doubt), the Activity in experiment [1] is 3.5; in experiment [2], 6; in [3], 4; in [4], 133; in experiment [6], 146; in the experiment filed under Rattus norvegicus, 148. The same compound came in with an Activity in experiment [5] of 26.

In the experiment listed under Rattus norvegicus, `CC(=O)N[C@H](Cc1ccc2ccccc2c1)C(=O)N[C@@H](CO)C(=O)N[C@@H](Cc1ccc(O)cc1)C(=O)N[C@H](Cc1cccnc1)C(=O)N[C@@H](CC(C)C)C(=O)N[C@@H](CCCN=C(N)N)C(=O)N1CCC[C@H]1C(=O)N[C@H](C)C(N)=O` registered an Activity of 251.

As for `CC(C)C[C@H](NC(=O)C(Cc1ccc2ccccc2c1)NC(=O)[C@H](Cc1ccc(O)cc1)NC(=O)[C@H](CO)NC(=O)[C@H](Cc1cccnc1)NC(=O)[C@H](Cc1ccc(Cl)cc1)NC(=O)[C@@H]1CCC(=O)N1)C(=O)N[C@@H](CCCN=C(N)N)C(=O)N1CCC[C@H]1C(=O)N[C@H](C)C(N)=O` (stereo in doubt), the Activity in experiment [1] was found to be 3.8; in [2], 149; in experiment [4], 158; in [6] it was 165; in the experiment filed under Rattus norvegicus, 132; in experiment [5] it was 170.

On to `CC(=O)N[C@@H](Cc1ccc2ccccc2c1)C(=O)N[C@@H](CO)C(=O)N[C@@H](Cc1ccc2ccccc2c1)C(=O)N[C@@H](CC(C)C)C(=O)N[C@@H](CCCN=C(N)N)C(=O)N1CCC[C@H]1C(=O)N[C@@H](C)C(N)=O` (Ac-[2Nal]S[2Nal]LRPA-NH2), for which the Activity turned out to be 2.3 in [1]; 13 in experiment [2]; 4 in [3]; 117 in experiment [4]; 155 in the experiment filed under Rattus norvegicus; 37 in experiment [5].

Regarding `CC(=O)N[C@H](Cc1ccc2ccccc2c1)C(=O)N[C@@H](CO)C(=O)N[C@@H](CCCCNC(=O)c1ccccn1)C(=O)N[C@H](CCCCNC(=O)c1ccccn1)C(=O)N[C@@H](CC(C)C)C(=O)N[C@@H](CCCN=C(N)N)C(=O)N1CCC[C@H]1C(=O)N[C@H](C)C(N)=O`, the Activity turned out to be 7.2 in [1]; 26 in experiment [2]; 8 in [3]; 118 in [4]; 224 in the experiment filed under Rattus norvegicus; 60 in [5].

In the case of `CCNC(=O)[C@@H]1CCCN1C(=O)[C@H](CCCN=C(N)N)NC(=O)[C@H](CC(C)C)NC(=O)[C@@H](Cc1c[nH]c2ccccc12)NC(=O)[C@H](Cc1ccc(O)cc1)NC(=O)[C@H](CO)NC(=O)[C@@H](Cc1ccc2ccccc2c1)NC(C)=O`, the Activity in experiment [1] was determined as 2.1; in [2], 2; in experiment [4], 40; in experiment [6] it was 85; in the experiment filed under Rattus norvegicus it was 149; in experiment [5] it was 10.

For `CC(=O)N[C@@H](Cc1ccc(Cl)cc1)C(=O)N[C@@H](Cc1cccnc1)C(=O)N[C@@H](CO)C(=O)N[C@@H](Cc1ccc(O)cc1)C(=O)NC(Cc1ccc2ccccc2c1)C(=O)N[C@@H](CC(C)C)C(=O)N[C@@H](CCCN=C(N)N)C(=O)N1CCC[C@H]1C(=O)N[C@H](C)C(N)=O` (stereo in doubt), the Activity came out at 3.5 in [1]; 145 in experiment [2]; 77 in [3]; 165 in [4]; 152 in [6]; 151 in the experiment listed under Rattus norvegicus. The compound further displayed an Activity in experiment [5] of 152.
